# MrgX1 agonist = human MrgX1 receptor agonism, primary screen; actives 0.44% (n = 310,000); MrgX1-HEK293 cells, Fluo-4 calcium fluorescence, agonist mode; stronger effect = higher value; B-score at 10 µM; Q96LB2;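 active = calcium response B-score plate-corrected fluorescence ratio at least 3 library SD, with starting fluorescence B-score inside 5 SD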
# Target sequence (Q96LB2 whole entry, looked up): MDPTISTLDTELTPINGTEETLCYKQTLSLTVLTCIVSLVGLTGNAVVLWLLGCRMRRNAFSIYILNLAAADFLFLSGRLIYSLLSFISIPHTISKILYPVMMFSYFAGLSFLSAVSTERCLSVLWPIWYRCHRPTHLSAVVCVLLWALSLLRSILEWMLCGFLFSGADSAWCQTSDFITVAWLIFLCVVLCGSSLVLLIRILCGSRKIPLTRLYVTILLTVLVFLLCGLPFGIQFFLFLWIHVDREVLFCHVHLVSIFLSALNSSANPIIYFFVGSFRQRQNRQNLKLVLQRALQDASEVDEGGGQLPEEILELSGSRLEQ
#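 times = overnight plating, then 30 min 37 °C plus 30 min room-temperature dye loading | assay system = stable human MrgX1 HEK293 cell line | input = fifteen thousand cells per well | signal = kinetic calcium dye fluorescence, Fluo-4 NW | dosing = compound delivered in addition one of three | read-out = B-scored fluorescence response ratio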
# MrgX1 antag = human MrgX1 receptor antagonism, primary screen | Q96LB2 | MRGX1-HEK293 calcium flux, Fluo-4, BAM8-22 antagonism; stronger effect = lower value | B-score at 10 µM | actives 1.3% (n = 310,000) | AID 588676;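 active = calcium-response B-score plate-corrected more than 3 library SD below zero, starting fluorescence within 5 deviations, no agonist response on first addition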;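 note: peak minus trough fluorescence over baseline after final BAM8-22 challenge near maximal dose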
# RGS4 act = potentiators or activators of RGS4; HEK293 M3R/inducible RGS4, carbachol calcium flux Fluo4; stronger effect = lower value; B-score at 10 µM; actives 0.92% (n = 310,000);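 active = B-score of the integrated calcium signal more than 4 SD below the library mean, with starting fluorescence not abnormally high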;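 note: negative B-score means reduced calcium response which marks RGS4 activation or potentiation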
#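 Detection: kinetic calcium fluorescence imaging with Fluo4-AM dye, 2 µM / Material: HEK293 cells with stable M3R and inducible RGS4 / Schedule: recording 10 s baseline at 1 Hz, 100 s post-agonist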
# RGS4 inh = inhibitors of human RGS4; P49798; HEK293 M3R/RGS4 inducible, Fluo-4 calcium flux; stronger effect = higher value; triggered by carbachol at its EC20; B-score at 10 µM; actives 0.45% (n = 310,000);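 active = B-score, a plate-corrected calcium signal, over three deviations above library mean, with baseline fluorescence within five deviations of library mean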;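 note: RGS4 expression induced by doxycycline in cells with stable M3 receptor; B-score is computed from the integrated fluorescence ratio over baseline after carbachol; higher B-score means a larger calcium signal and so more RGS4 inhibition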
# Target sequence (P49798 whole entry, looked up): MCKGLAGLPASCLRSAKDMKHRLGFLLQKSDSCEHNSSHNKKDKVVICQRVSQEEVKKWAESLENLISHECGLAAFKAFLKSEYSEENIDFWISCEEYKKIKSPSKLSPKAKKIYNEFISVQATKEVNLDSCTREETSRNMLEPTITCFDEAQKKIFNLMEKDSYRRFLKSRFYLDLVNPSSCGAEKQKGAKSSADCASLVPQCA
# MrgX1 PAM = human MrgX1 positive allosteric modulation, primary screen; Q96LB2; MrgX1-HEK293, Fluo-4 calcium flux, FDSS; stronger effect = higher value; B-score at 10 µM; actives 0.63% (n = 310,000); AID 588675;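 active = plate-corrected calcium response at least 3 library SD above typical, normal starting fluorescence, not activating the receptor alone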;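 note: compound read alongside a low EC10 to EC30 dose of BAM8-22 agonist; peak minus trough fluorescence over baseline measured at the second addition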
# MrgX1 allo conf = reconfirmed allosteric activator of human MrgX1 receptor; shares compounds with MrgX1 PAM; MrgX1-HEK293, Fluo-4 calcium fluorescence, FDSS; activation (ratio percentage), % at 10 µM; actives 13% (n = 1,200); AID 602413;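 active = ratio at least 3 SD above the weak peptide control, stable starting fluorescence, no direct agonism earlier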;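 note: compound followed by low BAM8-22 agonist challenge near EC20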
# HEK293 Ca flux = MrgX1 antagonist counter-screen hit in parental HEK293 cells | shares compounds with MrgX1 antag | Fluo-4 calcium fluorescence, FDSS | fluorescence ratio F(max-min)/F0 at 10 µM | actives 2% (n = 4,000) | AID 624111;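 active = duplicate-averaged calcium fluorescence ratio at least three times the standard deviation of buffer wells, a nonspecific response in parental cells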
# HEK293 Ca counter = counter-screen for MrgX1 allosteric activators: effect in parental HEK293 cells | shares compounds with MrgX1 antag | parental HEK293 calcium flux, Fluo-4 fluorescence ratio; stronger effect = higher value | fluorescence ratio F(max-min)/F0 at 10 µM | actives 0.4% (n = 4,000) | AID 624114;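 active = calcium fluorescence ratio, averaged over duplicates, at least 3 SD of the buffer-well ratio, meaning a nonspecific response in receptor-free cells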;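 note: untransfected parental HEK293 lacking MrgX1 used as counterscreen for MrgX1 allosteric activators; fluorescence change taken during the second addition on a kinetic imager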
# HEK293 Ca cntr2 = activity in parental HEK293 cells lacking MrgX1 receptor | fluorescence ratio F(max-min)/F0 at 10 µM | actives 8.7% (n = 4,000) | Fluo-4 calcium fluorescence (FDSS); stronger effect = higher value | shares compounds with MrgX1 antag;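 active = calcium fluorescence ratio at least three times the spread of buffer wells, meaning a non-specific response in parental cells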
# The depositor's hits bear a star; i = inactive; . = not tested or not shown. The list is not random: actives were taken first. Their share in the collection is about 3.5%.
SMILES,MrgX1 agonist,MrgX1 antag,RGS4 act,RGS4 inh,MrgX1 PAM,MrgX1 allo conf,HEK293 Ca flux,HEK293 Ca counter,HEK293 Ca cntr2
O=C(c1ccc2c(=O)n3c(nc2c1)CCCCC3)N1CCN(c2ccc([N+](=O)[O-])cc2)CC1,i,i,i,i,i,.,.,.,.
C=CCN(CC=C)S(=O)(=O)c1ccc2nc(NC(=O)C(C)C)sc2c1,i,i,.,.,20.8*,i,i,i,i
CCN(CC)S(=O)(=O)c1ccc2[nH]c(=O)cc(C(=O)Nc3ccccc3N3CCCC3)c2c1,i,i,i,i,i,.,.,.,.
Cn1nnc2cc(NC(=O)Nc3cccc(C(F)(F)F)c3)ccc21,i,i,i,i,i,.,.,.,.
Cc1ccc(-c2cc(N)n(-c3ccc(C)cc3)n2)cc1,i,i,i,i,7.23*,i,i,i,i
CC(CC(=O)Nc1nc2ccccc2[nH]1)n1ccnc1 (stereo not given),i,i,i,i,i,.,.,.,.
O=C(Nc1ccc(Br)cc1)c1ccccc1Br,i,i,i,i,16.3*,i,i,i,i
CCn1c(=O)c(=O)n(CC)c2cc(S(=O)(=O)Nc3ccc(C)cc3)ccc21,i,i,i,i,11.3*,i,i,i,i
COc1ccccc1CN1CC(C(=O)N2CCC(C(=O)c3ccccc3)CC2)CCC1=O (stereo not given),i,i,i,i,i,.,.,.,.
O=S(=O)(Nc1ncnc2c1oc1ccccc12)c1ccc(Cl)s1,i,i,i,i,19*,i,i,i,i
O=C(NCCNC(=O)c1cc(Cl)ccc1Cl)c1ccccn1,i,i,i,i,9.33*,i,i,i,76.9*
N#CC(C(=O)NC1CC1)c1nc2ccccc2nc1N1CCN(C/C=C/c2ccccc2)CC1 (stereo not given),i,i,i,i,9.29*,i,i,i,i
O=C(Nc1ccccc1C(=O)O)c1cccc(NS(=O)(=O)c2ccc(Br)cc2)c1,i,i,i,i,11.1*,i,i,i,i
Cc1nc2c(C#N)cnn2c2c1CCN2CC1CCCO1 (stereo not given),i,i,i,i,7.24*,i,i,i,i
CCOC(=O)c1ccc(N2C(=O)C3CC=CCC3C2=O)cc1 (stereo not given),i,i,i,i,i,.,.,.,.
O=C(Nc1ccccc1N1CCOCC1)c1cccc(NS(=O)(=O)c2ccc(F)c(F)c2)c1,i,i,i,i,11.2*,i,i,i,i
CC(C)(C)C(=O)[C@@H]1[C@@H]2C(=O)N(C3CCCCC3)C(=O)[C@@H]2[C@H]2c3ccccc3C=CN12,i,i,.,.,7.01*,i,i,i,i
Cc1ccc(-c2cc3onc(-c4ccccc4)c3c(=O)n2C)cc1,i,i,.,.,20.7*,i,i,i,i
Cc1cccc(N2CCN(C(=O)c3cc(S(=O)(=O)N4CCOCC4)cn3C)CC2C)c1 (stereo not given),i,i,i,i,i,.,.,.,.
CCC(=O)N(c1ccc(C(=O)O)cc1)c1nc(-c2ccc(OC)cc2)c(C)s1,i,i,i,i,6.48*,i,i,i,i
C=CCSc1nnc(-c2ccccc2N=Cc2c(C)[nH]n(-c3ccccc3)c2=O)c(=O)[nH]1,i,i,i,i,8.66*,i,i,i,i
C=CCSc1nc2ccccc2c(=O)n1C1CCOC(C)(C)C1 (stereo not given),i,i,i,i,11.4*,i,i,i,i
CCCCCCCCn1c2c(c(=N)c3ccccc31)CCC2,.,.,i,i,.,.,.,.,.
COC(=O)[C@H](Cc1ccccc1)NC(=O)C1CCN(C(=O)[C@H](C)NS(=O)(=O)c2ccc(C)cc2)CC1,i,i,i,i,i,.,.,.,.
Cc1nc(C(F)(F)F)c(C(=O)O)cc1-c1nc(-c2ccccc2)cs1,i,i,i,i,i,.,.,.,.
SMILES,MrgX1 agonist,MrgX1 antag,RGS4 act,RGS4 inh,MrgX1 PAM,MrgX1 allo conf,HEK293 Ca flux,HEK293 Ca counter,HEK293 Ca cntr2
COc1ccc2nc(NC(=S)N(C)C)sc2c1,i,i,i,i,11.9*,i,i,i,i
Cc1cc(Cl)ccc1OC(C)C(=O)Nc1ccccc1N1CCOCC1 (stereo not given),i,i,i,i,15.1*,i,i,i,i
CC1(C)CC2CC(C)(CN2c2ncnc3ccccc23)C1 (stereo not given),i,i,i,i,24.5*,25.5%*,i,i,i
CC(/C=N/NC(=O)Cn1cnc2ccccc21)=C\c1ccccc1,i,i,i,i,i,.,.,.,.
CCOC(=O)C1=C(C)NC(=O)CC1c1cc(OC)c(OC)cc1Br (stereo not given),i,i,i,i,14.7*,i,i,i,i
CC(C)Nc1nc(NC(C)(C)C)nc(Oc2ccc(=O)n(C)n2)n1,i,i,i,i,28.3*,i,i,i,i
COc1ccc2[nH]c(=O)c(CN(Cc3cccnc3)Cc3nnnn3CC3CCCO3)cc2c1 (stereo not given),i,i,i,i,26.2*,i,i,i,i
O=C(CSc1nnc(CNc2cccc(C(F)(F)F)c2)n1Cc1ccco1)NCc1ccco1,i,i,i,i,i,.,.,.,.
COc1ccc(CCC(=O)Nc2nnc(C)s2)cc1,i,i,i,i,i,.,.,.,.
Cc1cc(NC(=O)CCC(=O)N(CC(=O)NC2CCCC2)c2ccc(F)c(Cl)c2)no1,i,i,i,i,i,.,.,.,.
CSc1nnc(-c2ccccc2N=Cc2c(C)[nH]n(-c3ccc4ccccc4c3)c2=O)c(=O)[nH]1,i,i,i,i,11.6*,i,i,i,i
O=C(NCCc1ccc(F)cc1)Nc1ccc([N+](=O)[O-])cc1,i,i,i,i,i,.,.,.,.
O=S(=O)(CCSc1nc2ccccc2o1)c1nc2ccccc2s1,i,i,i,i,i,.,.,.,.
O=C(Nc1ccccc1)OCCOc1ccc(Br)cc1,i,i,i,i,i,.,.,.,.
CCOC(=O)C(=O)Nc1nnc(CCc2ccccc2)s1,i,i,i,i,7.72*,i,i,i,i
COc1ccccc1NS(=O)(=O)c1cccc(NC(=O)c2[nH]c(C)c(C(C)=O)c2C)c1,i,i,i,i,7.45*,i,i,i,i

# Screening data deposited in PubChem by Johns Hopkins Ion Channel Center.
